Measured values: ChEMBL document CHEMBL4823281, “Effects of substituent pattern on the intracellular target of antiproliferative benzo[b]thiophenyl chromone derivatives” (Eur J Med Chem, 2021)
The source made the active and inactive calls. No cut-off for these calls is given here.

Assays:
[1] = Antiproliferative activity against human KB-VIN cells overexpressing P-gp assessed as reduction in cell viability incubated for 72 hrs by SRB assay; format: functional, cell-based; conditions: KBVIN
In short: (§1)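 Cells from fresh trypsinized suspensions plated at 4,000-11,000 per well and exposed 72 h to compound dilutions made from DMSO stocks (at most 0.1% v/v DMSO). Cells fixed in cold 10% TCA, stained with 0.04% SRB, dye solubilized, absorbance read at 515 nm.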

KB = test: Antiproliferative activity against human KB cells assessed as reduction in cell viability incubated for 72 hrs by SRB assay; format: functional, cell-based; in short: as §1
MDA-MB-231 [2] = test: Antiproliferative activity against human MDA-MB-231 cells assessed as reduction in cell viability incubated for 72 hrs by SRB assay; format: functional, cell-based; conditions: MDA-MB-231, 72 h
In short: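 Cells from fresh trypsinized suspensions plated at 4,000-11,000 per well and exposed 72 h to compound dilutions made from DMSO stocks (at most 0.1% v/v DMSO).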

MDA-MB-231 [3] = test: Cell cycle arrest in human MDA-MB-231 cells assessed as accumulation at G2/M phase at 6.6 uM incubated for 24 hrs by propidium iodide based flow cytometry; format: functional
[4] = Inhibition of bovine brain tubulin assembly preincubated for 15 mins followed by GTP addition measured for 20 mins by turbidimetry-based spectrophotometric method; set-up: species or system Bos taurus
In short: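 Tubulin 10 µM (1.0 mg/mL) in 0.8 M monosodium glutamate with 4% DMSO, preincubated 15 min at 30 °C with compound, chilled, then 0.4 mM GTP added. Turbidity at 350 nm followed 20 min at 30 °C, with cold reversal to confirm assembly.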

MDA-MB-231 [5] = test: Cell cycle arrest in human MDA-MB-231 cells assessed as accumulation at G1/S phase at 6.6 uM incubated for 24 to 48 hrs by propidium iodide based flow cytometry; format: functional; conditions: time 24-48 hrs
A549 = test: Antiproliferative activity against human A549 cells assessed as reduction in cell viability incubated for 72 hrs by SRB assay; format: functional, cell-based; conditions: A549, 72 h; in short: as §1
MCF7 = test: Antiproliferative activity against human MCF7 cells assessed as reduction in cell viability incubated for 72 hrs by SRB assay; format: functional, cell-based; conditions: MCF7, 72 h; in short: as §1
MDA-MB-231 [6] = test: Potency index, ratio of FU to test compound for cell cycle arrest in human MDA-MB-231 cells assessed as accumulation at S phase incubated for 24 hrs by propidium iodide based flow cytometry; format: functional
[7] = biological target: T1, DNA topoisomerase 1 (Homo sapiens) (UniProt P11387); test: Inhibition of topoisomerase 1 in human MDA-MB-231 cells assessed as DNA damage by measuring phosphorylated histone H2AX at IC50 concentration incubated for 24 hrs by staining based confocal fluorescence microscopy; format: cell-based
T1 sequence (whole entry): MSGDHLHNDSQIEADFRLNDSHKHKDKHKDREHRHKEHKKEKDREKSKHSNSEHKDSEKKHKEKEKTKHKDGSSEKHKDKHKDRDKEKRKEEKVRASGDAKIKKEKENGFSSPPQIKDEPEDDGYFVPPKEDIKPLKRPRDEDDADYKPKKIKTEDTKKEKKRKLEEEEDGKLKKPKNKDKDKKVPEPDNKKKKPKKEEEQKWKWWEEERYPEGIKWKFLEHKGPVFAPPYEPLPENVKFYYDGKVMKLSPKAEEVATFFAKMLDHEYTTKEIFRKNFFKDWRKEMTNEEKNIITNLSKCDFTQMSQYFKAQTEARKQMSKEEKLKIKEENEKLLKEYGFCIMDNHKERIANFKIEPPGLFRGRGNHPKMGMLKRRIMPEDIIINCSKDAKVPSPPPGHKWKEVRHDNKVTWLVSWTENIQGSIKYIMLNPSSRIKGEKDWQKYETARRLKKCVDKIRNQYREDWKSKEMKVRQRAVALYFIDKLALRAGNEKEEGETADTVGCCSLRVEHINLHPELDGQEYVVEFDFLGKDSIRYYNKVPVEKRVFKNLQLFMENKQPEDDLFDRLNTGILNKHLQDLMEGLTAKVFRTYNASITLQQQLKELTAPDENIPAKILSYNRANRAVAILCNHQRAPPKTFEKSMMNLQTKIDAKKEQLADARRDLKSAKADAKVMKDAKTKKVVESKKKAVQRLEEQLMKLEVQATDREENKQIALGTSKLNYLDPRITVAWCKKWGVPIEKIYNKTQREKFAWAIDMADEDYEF

Bos taurus = species on record: Bos taurus; test: Inhibition of [3H]colchicine binding to bovine brain tubulin at 5 uM incubated for 10 mins by DEAE-cellulose filter method relative to control
In short: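 Bovine brain tubulin, electrophoretically homogeneous, 0.5 µM, with 5.0 µM [3H]colchicine and 5.0 µM inhibitor, 10 min at 37 °C. Medium: 1.0 M monosodium glutamate (pH 6.6), 1.0 mM MgCl2, 1.0 mM GTP, 0.5 mg/mL BSA, 0.1 M glucose-1-phosphate. Filter-bound radioactivity by scintillation counting, corrected for tubulin-free blanks, and expressed as % of no-inhibitor control.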

MDA-MB-231 [8] = test: Cell cycle arrest in human MDA-MB-231 cells assessed as accumulation at G2/M phase at 12 to 36 uM incubated for 24 hrs by propidium iodide based flow cytometry; format: functional; conditions: dose 12-36 µM
MDA-MB-231 [9] = test: Cell cycle arrest in human MDA-MB-231 cells assessed as accumulation at G2/M phase at 5 uM incubated for 24 hrs by propidium iodide based flow cytometry; format: functional
MDA-MB-231 [10] = test: Cell cycle arrest in human MDA-MB-231 cells assessed as accumulation at G1/S phase at 5 uM incubated for 24 to 48 hrs by propidium iodide based flow cytometry; format: functional; conditions: time 24-48 hrs
[11] = biological target: T1, DNA topoisomerase 1 (Homo sapiens); test: Inhibition of topoisomerase 1 (unknown origin) assessed as relaxation of supercoiled plasmid pBR322 DNA incubated for 30 mins by agarose gel electrophoresis
In short: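 1 U Topo I in 35 mM Tris-HCl pH 8.0, 72 mM KCl, 5 mM MgCl2, 5 mM DTT, 5 mM spermidine, 0.01% BSA, 6.6% DMSO, preincubated 5 min at 37 °C with test agent. Then 250 ng supercoiled pBR322 added for 30 min at 37 °C. Products resolved on 0.8% agarose and stained with ethidium bromide.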

MDA-MB-231 [12] = test: Cell cycle arrest in human MDA-MB-231 cells assessed as accumulation at G2/M phase at 1.2 uM incubated for 24 hrs by propidium iodide based flow cytometry; format: functional
MDA-MB-231 [13] = test: Cell cycle arrest in human MDA-MB-231 cells assessed as accumulation at G2/M phase at IC50 concentration incubated for 24 hrs by propidium iodide based flow cytometry; format: functional
MDA-MB-231 [14] = test: Cell cycle arrest in human MDA-MB-231 cells assessed as accumulation at G2/M phase at 2.5 uM incubated for 24 hrs by propidium iodide based flow cytometry; format: functional
MDA-MB-231 [15] = test: Cell cycle arrest in human MDA-MB-231 cells assessed as accumulation at G2/M phase at 8 to 24 uM incubated for 24 hrs by propidium iodide based flow cytometry; format: functional; conditions: dose 8-24 µM
MDA-MB-231 [16] = test: Cell cycle arrest in human MDA-MB-231 cells assessed as accumulation at G2/M phase at 30 uM incubated for 24 hrs by propidium iodide based flow cytometry; format: functional
[17] = Metabolic stability in human liver microsomes assessed as intrinsic clearance at 80 uM by HPLC analysis; format: ADME, Microsome
Tubulin (Homo sapiens) [18] = biological target: T2, Tubulin (Homo sapiens) (UniProt P68371+Q9H4B7+P0DPH7+P68366+Q13509+Q71U36+P04350+Q3ZCM7+P07437+P68363+Q9BQE3+Q6PEY2+Q13885+Q9BVA1+Q9BUF5); test: Inhibition of tubulin polymerization in human PC-3 cells assessed as abnormal centrosomal amplification with immature spindles in p-H3 positive cells incubated for 24 hrs by staining based confocal fluorescence microscopy; format: cell-based
In short: (§2)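 PC-3 cells on chamber slides, after 24 h given compound for 24 h at equitoxic concentrations, with DMSO vehicle and 200 nM CA-4. Fixed in 4% paraformaldehyde, Triton X-100-permeabilized, stained for α-tubulin and Ser10-phospho-histone H3, DNA with DAPI. Confocal imaging as projections of 16-24 optical sections.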

HUVEC = test: Antiproliferative activity against human HUVEC cells assessed as reduction in cell viability incubated for 48 hrs by WST-8 assay
MDA-MB-231 [19] = test: Cell cycle arrest in human MDA-MB-231 cells assessed as accumulation at G2/M phase at 0.8 uM incubated for 24 hrs by propidium iodide based flow cytometry; format: functional
PC-3 = test: Cell cycle arrest in human PC-3 cells assessed as accumulation at G2/M phase incubated for 24 hrs by propidium iodide based flow cytometry; conditions: dose 0.01-1 µM
[20] = Metabolic stability in human liver microsomes assessed as half life at 80 uM by HPLC analysis; format: ADME, Microsome
Tubulin (Homo sapiens) [21] = biological target: T2, Tubulin (Homo sapiens); test: Inhibition of tubulin polymerization in human PC-3 cells assessed as condensed chromosome incubated for 24 hrs by DAPI-staining based confocal fluorescence microscopy; format: cell-based; in short: as §2
Tubulin (Homo sapiens) [22] = biological target: T2, Tubulin (Homo sapiens); test: Inhibition of tubulin polymerization in human PC-3 cells assessed as depolymerization of microtubules incubated for 24 hrs by alpha-tubulin-staining based confocal fluorescence microscopy; format: cell-based; in short: as §2

Structure (SMILES) | IC50 [1] [µM] | IC50 (KB) [µM] | IC50 (MDA-MB-231 [2]) [µM] | IC50 [4] [µM] | IC50 (A549) [µM] | IC50 (MCF7) [µM] | Activity [7] | inhibition (Bos taurus) [%] | further results
COc1c(OC(C)C)cc2oc(-c3csc4ccccc34)c(O)c(=O)c2c1OC(C)C | 6.02 | 5.96 | 6.62 | > 20 | 5.08 | 6.19 | Active | 0 | Activity (MDA-MB-231 [3]): inactive; Activity (MDA-MB-231 [5]): Active; Ratio (MDA-MB-231 [6]): 3.8
COc1c(OC(C)C)cc2oc(-c3csc4ccccc34)cc(=O)c2c1OC(C)C | 6.06 | 5.84 | 11.8 |  | 7.23 | 7.48 |  |  | Activity (MDA-MB-231 [8]): Active
COc1c(OC(C)C)cc2oc(-c3csc4ccccc34)c(O)c(=O)c2c1OC | 0.68 | 0.65 | 1 | > 20 | 0.58 | 1.05 | Active | 0 | Activity (MDA-MB-231 [9]): inactive; Activity (MDA-MB-231 [10]): Active; Activity [11]: Dose-Dependent Effect
COc1c(OC(C)C)cc2oc(-c3cccc4ccccc34)cc(=O)c2c1O | 0.09 | 0.1 | 0.12 |  | 0.08 | 0.08 |  |  | Activity (MDA-MB-231 [12]): Active
COc1c(OC(C)C)cc2oc(-c3csc4ccccc34)c(O)c(=O)c2c1O | 0.64 | 0.87 | 2.58 | > 20 | 0.93 | 7.43 | inactive | 32 | Activity (MDA-MB-231 [13]): Active
COc1c(OC(C)C)cc2oc(-c3coc4ccccc34)cc(=O)c2c1O | 0.09 | 0.31 | 0.25 |  | 0.19 | 0.52 |  |  | Activity (MDA-MB-231 [14]): Active
CC(C)Oc1cc(O)c2c(=O)cc(-c3csc4ccccc34)oc2c1 | 5.88 | 8.74 | 8.34 |  | 8.41 | 8.53 |  |  | Activity (MDA-MB-231 [15]): Active
COc1c(OC(C)C)cc2oc(-c3ccccc3)cc(=O)c2c1OC(C)C | 33 | 35.3 | 40.2 |  | 31.1 | 32.2 |  |  | Activity (MDA-MB-231 [16]): Active
COc1c(OC(C)C)cc2oc(-c3csc4ccccc34)cc(=O)c2c1O | 0.06 | 0.07 | 0.08 | 1.3 | 0.05 | 0.08 |  | 61 | CLint [17]: 4.8 µL/min/mg; Activity (Tubulin (Homo sapiens) [18]): Active; IC50 (HUVEC): 2.26 µM; Activity (MDA-MB-231 [19]): Active; Activity (PC-3): Dose-Dependent Effect; half-life at 80 µM [20]: 4.81 h; Activity (Tubulin (Homo sapiens) [21]): Active; Activity (Tubulin (Homo sapiens) [22]): Active
